Activity calls are given as the source filed them. No cut-off for these calls is given here.
Key:
DNA [1] = experiment: Binding affinity to calf thymus DNA assessed as thermal denaturation temperature at 20 uM after 72 hrs; format: nucleic-acid assay; conditions: Bos taurus
DNA [2] = experiment: Binding affinity to calf thymus DNA assessed as thermal denaturation temperature at 20 uM after 4 hrs; format: nucleic-acid assay; conditions: Bos taurus
DNA [3] = experiment: Binding affinity to calf thymus DNA assessed as thermal denaturation temperature at 20 uM after 18 hrs; format: nucleic-acid assay; conditions: Bos taurus
OVCAR-5 [4] = experiment: Cytotoxicity against human OVCAR5 cells after 96 hrs by Alamar blue method; format: functional, cell-based; conditions: OVCAR-5, 96 h
How it was run: (§1)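 Cells were exposed to compound continuously for 96 h, and viability was read by Alamar blue. The IC50 is the mean with standard deviation of three independent experiments.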

LOX IMVI [5] = experiment: Cytotoxicity against human LOXIMVI cells after 96 hrs by Alamar blue method; format: functional, cell-based; how it was run: as §1
OVCAR-5 [6] = experiment: Cytotoxicity against human OVCAR5 cells at 1 uM after 96 hrs by Alamar blue method; format: functional, cell-based
LOX IMVI [7] = experiment: Cytotoxicity against human LOXIMVI cells at 1 uM after 96 hrs by Alamar blue method; format: functional, cell-based
LOX IMVI [8] = experiment: Cytotoxicity against human LOXIMVI cells after 24 hrs by Alamar blue method; format: functional, cell-based

Row | SMILES | ΔTm (DNA [1]) | ΔTm (DNA [2]) | ΔTm (DNA [3]) | IC50 (OVCAR-5 [4]) | IC50 (LOX IMVI [5]) | Activity (OVCAR-5 [6]) | Activity (LOX IMVI [7]) | IC50 (LOX IMVI [8])
1 | COc1cc2c(cc1O)N=C[C@@H]1CCCN1C2=O | 0.8 °C | 0.5 °C | 0.7 °C | – | – | – | – | –
2 | CCN(CC)c1ccc2cc(C(=O)NCCCCNC(=O)CCOc3cc4c(cc3OC)C(=O)N3CCC[C@H]3C=N4)c(=O)oc2c1 | 1 °C | 0.7 °C | 0.9 °C | > 10 µM | > 10 µM | – | – | –
3 | CCN(CC)c1ccc2cc(C(=O)NCCCCCCCCOc3cc4c(cc3OC)C(=O)N3CCC[C@H]3C=N4)c(=O)oc2c1 | 2.9 °C | 1.4 °C | 2 °C | 7.8 µM | 4.5 µM | – | – | –
4 | COc1cc2c(cc1C)N=C[C@@H]1CCCN1C2=O | – | – | – | – | – | inactive | inactive | –
5 | CCN(CC)c1ccc2cc(C(=O)NCCCOc3cc4c(cc3OC)C(=O)N3CCC[C@H]3C=N4)c(=O)oc2c1 | 3.9 °C | 3.4 °C | 3.6 °C | 3.2 µM | 1.4 µM | – | – | 1.5 µM
6 | CCOC(=O)c1cc2ccc(N(CC)CC)cc2oc1=O | 0.2 °C | 0.2 °C | 0.2 °C | > 10 µM | > 10 µM | – | – | –
